From PubChem
TDP2 inh: human TDP2 enzyme inhibitors, primary screen, biochemical, epi absorbance, recombinant enzyme. AID 720702, 2013. T5PNP hydrolysis, p-nitrophenol absorbance 415 nm. 370,000 tested, 0.34% active. inhibition, % at 12.8 µM. Tyrosyl-DNA phosphodiesterase 2 (Homo sapiens), O95551;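 active = inhibition above the mean of all tested compounds plus 3 SD, set per campaign, cut at about 25% in these data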;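 also: 0% = DMSO with enzyme and 100% = buffer with substrate but no TDP2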
Target sequence (O95551 whole entry, looked up): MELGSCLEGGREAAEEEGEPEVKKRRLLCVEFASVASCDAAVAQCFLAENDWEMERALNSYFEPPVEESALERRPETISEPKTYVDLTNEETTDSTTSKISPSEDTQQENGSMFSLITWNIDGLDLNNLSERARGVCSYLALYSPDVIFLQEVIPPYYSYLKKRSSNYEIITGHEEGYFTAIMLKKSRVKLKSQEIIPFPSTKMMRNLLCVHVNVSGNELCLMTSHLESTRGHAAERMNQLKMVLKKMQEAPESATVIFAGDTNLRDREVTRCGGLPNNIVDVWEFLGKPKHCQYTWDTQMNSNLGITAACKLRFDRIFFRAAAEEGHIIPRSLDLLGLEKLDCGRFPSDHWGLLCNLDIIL
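System – recombinant human TDP2 · Amount – 120 nM TDP2 per well · Buffer or medium – Mg2+-containing Tris-HCl buffer, pH 7.5 · Reagent – T5PNP substrate, 5 mM · Dosing – 12.8 µM single point, 1% DMSO · Incubation – 2 h at 37 °C · Measured by – epi absorbance · Read-out basis – percent inhibition · Benchmarks – high control without enzyme, low control DMSO plus TDP2 · Repeats – singlicate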
LEDGF integ inh: blockers of LEDGF/p75-dependent integrase strand transfer – biochemical, TR-FRET, high throughput, primary screen | HIV-1 integrase (with human LEDGF/p75) | TR-FRET IN-LEDGF/p75 DNA integration, Eu/Cy5 | inhibition, % at 3.7 µM | 370,000 tested, 0.64% active | AID 743269, 2014;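 active = inhibition above the screen-wide mean plus 3 SD, cut at about 13% in these data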;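 also: signal is the Cy5 over europium emission ratio at 671 and 618 nm; 0% = plate median of compound wells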
CASP6 VEID inh: human caspase-6 inhibitors, primary screen, biochemical, VEID-R110 fluorescence, single point, set 2. P55212. purified caspase-6, Z-VEID-R110 cleavage fluorescence. inhibition, % at 12.5 µM. 350,000 tested, 0.53% active;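 active = mean inhibition across replicates at least about 35%, with every replicate also reaching that limit, limit read from the data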;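 also: 0% = median of neutral control wells and 100% = no fluorescence left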
Target sequence (P55212 24-179 limits assumed): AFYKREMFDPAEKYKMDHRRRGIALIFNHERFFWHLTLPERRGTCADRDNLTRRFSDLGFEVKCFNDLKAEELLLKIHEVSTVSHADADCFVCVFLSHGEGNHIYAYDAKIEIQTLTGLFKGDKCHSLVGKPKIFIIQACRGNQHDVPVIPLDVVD
Target sequence (P55212 194-293 limits assumed): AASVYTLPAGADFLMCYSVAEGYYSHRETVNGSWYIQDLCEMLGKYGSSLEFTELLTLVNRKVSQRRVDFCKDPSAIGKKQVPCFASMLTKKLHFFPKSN
UHRF1 MBD2 ctr: UHRF1 methylated DNA binding inhibitors, primary screen, counter-screen for MBD2 inhibitor project, biochemical, TR-FRET, human UHRF1, single concentration. 370,000 tested, 0.75% active. E3 ubiquitin-protein ligase UHRF1 (Homo sapiens), Q96T88. inhibition, % at 4.4 µM. UHRF1 binding to methylated oligo;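 also: UHRF1 SRA domain binding a hemimethylated CpG hairpin DNA probe; 0% = median of test compound wells and 100% = reference inhibitor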
NSD2 inh: NSD2 histone methyltransferase inhibitors, primary screen, biochemical, AlphaScreen, single concentration, set 2. NSD2 peptide methylation, 120 min. 310,000 tested, 0.54% active. inhibition, % at 12.5 µM. Histone-lysine N-methyltransferase NSD2 (Homo sapiens), O96028. AID 743445, 2014; in the data active = inhibition above about 50%
MBD2 DNA inh: inhibitors of MBD2 binding to methylated DNA, primary screen, biochemical, TR-FRET, DNA-binding domain, human; Methyl-CpG-binding domain protein 2 (Homo sapiens), Q9UBB5; MBD2 binding to methylated oligonucleotide; inhibition, % at 4.4 µM; 370,000 tested, 0.31% active; AID 686964, 2013; in the data active = inhibition above about 13%
UHRF1 ctr MBD2: UHRF1 methylated DNA binding inhibitors, counter-screen for MBD2 inhibitor project, biochemical, TR-FRET, human UHRF1; shares compounds with MBD2 DNA inh; UHRF1 binding to methylated oligonucleotide; inhibition, % at 4.4 µM; 1,000 tested, 25% active; AID 720530, 2013;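 also: UHRF1 SRA domain binding a labeled hemimethylated CpG hairpin DNA; 0% = vehicle only and 100% = reference inhibitor with vehicle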
MBD2 DBD conf: inhibitors of MBD2 binding to methylated DNA, confirmation, biochemical, TR-FRET, DNA-binding domain, human. shares compounds with MBD2 DNA inh. TR-FRET MBD2-DBD binding to methylated oligonucleotide. 1,000 tested, 26% active. inhibition, % at 4.4 µM; in the data active = inhibition above about 14%
* marks the source's active call; other numbers are inactive results; . = not tested or not shown. Compounds with a hit are over-represented: about 1.8% of the library has one in this group of screens. Rule as the data show it, unless noted: active = inhibition above about 21%; inactive = the rest.

SMILES	TDP2 inh	LEDGF integ inh	CASP6 VEID inh	UHRF1 MBD2 ctr	NSD2 inh	MBD2 DNA inh	UHRF1 ctr MBD2	MBD2 DBD conf
CCCSC1=N/C(=C\C=C\c2ccco2)C(=O)S1	6	69*	.	95*	24	57*	27*	10
Cc1ccc(S(=O)(=O)Nc2ccc3c(c2)CC(=O)N([C@H](C)CO)C[C@@H](C)[C@@H](CN(C)S(=O)(=O)c2cn(C)cn2)O3)cc1	.	.	-1	.	.	.	.	.
COc1ccc(Cc2c(C3CCCCC3)nc3ccc(C)cn23)c(C)c1	1	-1	-4	25*	.	18*	5	6
COc1ccc(NC(=O)c2cccs2)cc1C(=O)N1CCN(c2ccccc2)CC1	4	-2	3	1	1	24*	9	2
C[C@@H]1CN([C@H](C)CO)S(=O)(=O)c2ccc(-c3cncnc3)cc2O[C@@H]1CN(C)C(=O)Cc1ccccc1	.	.	0	.	.	.	.	.
CCC(=O)c1ccc(OCC(=O)OC(C)C(=O)NCc2ccc3c(c2)OCO3)cc1 (centres undefined)	-6	2	0	-1	0	79*	9	2
CCS(=O)(=O)N1Cc2ccccc2CC1C(=O)Nc1cccc(C)c1 (centres undefined)	-1	-11	2	50*	-1	4	.	.
O=C(Cc1ccccc1)NNC(=O)c1cccs1	0	0	.	10	-22	7	.	.
CCOC(=O)c1c(C)n(C)c2ccc(OC)c([N+](=O)[O-])c12	2	2	0	29*	-4	13*	9	1
COCC(=O)Nc1ccc2c(c1)[C@H]1C[C@H](CC(=O)NC3CCCCC3)O[C@H](CO)[C@H]1O2	.	.	1	.	.	.	.	.
O=C(O)c1cc(N2C(=O)CCC2=O)ccc1Cl	9	6	1	18	-5	15*	4	2
COc1cc2c(cc1O)CC[n+]1cc3c(OC)c(OC)ccc3cc1-2	11	1	3	-12	.	-9	.	.
CCC1CCCCN1C(=O)COC(=O)c1cccs1 (centres undefined)	7	-1	-2	14	-2	17*	1	7
COc1cccc(CNC(=O)CCCn2ccc3cc(S(=O)(=O)N4CCCC4)ccc32)c1	-18	-1	3	-1	-13	-3	.	.
C[C@@H]1CN([C@H](C)CO)C(=O)c2cc(NC(=O)Cc3ccccc3)ccc2O[C@@H](C)CCCCO[C@H]1CN(C)C(=O)C1CCCCC1	.	.	2	.	.	.	.	.
CCO[C@@H]1OC(C(=O)N2CCN(C)CC2)=C[C@H](c2ccccc2)[C@H]1CCCO	.	.	-2	.	.	.	.	.
Cc1noc(C)c1NC(=O)N(C)C[C@H]1Oc2ccc(NC(=O)Nc3ccc4c(c3)OCO4)cc2C(=O)N([C@@H](C)CO)C[C@H]1C	.	.	0	.	.	.	.	.
O=C(CN1C(=O)/C(=C/c2ccco2)SC1=S)Nc1ccc(C(=O)O)c(O)c1	21	90*	73*	79*	135*	20*	26*	7
O=C(NCC1CCCCC1)[C@H]1[C@H](CO)[C@H]2Cn3c(cccc3=O)[C@H]2N1Cc1ccccn1	.	.	-4	.	.	.	.	.
O=S(=O)(NN=C(c1ccccc1)c1ccccc1)c1ccccc1	5	-4	0	0	-1	4	.	.
CCN(CC)C(=O)c1csc([C@@H]2O[C@H](CO)[C@H](O)[C@H](O)[C@H]2O)n1	-8	-1	0	2	12	26*	4	3
CS(=O)(=O)Nc1ccc2c(c1)[C@H]1C[C@H](CC(=O)NCc3cccnc3)O[C@@H](CO)[C@H]1O2	.	.	2	.	.	.	.	.
CSCCC(NC(=O)COc1ccccc1)C(=O)OCCOc1ccc(C)cc1 (centres undefined)	-3	-5	4	0	-1	5	.	.
CCCNC(=O)C[C@H]1C[C@@H]2c3cc(NC(=O)CC4CC4)ccc3O[C@@H]2[C@@H](CO)O1	.	.	3	.	.	.	.	.
COC(=O)c1ccccc1NC(=O)CSc1nc(O)cc(=O)n1C1CCCC1	-3	13	.	24*	6	13*	5	2
SMILES	TDP2 inh	LEDGF integ inh	CASP6 VEID inh	UHRF1 MBD2 ctr	NSD2 inh	MBD2 DNA inh	UHRF1 ctr MBD2	MBD2 DBD conf
COc1ccc2nc(C)cc(Nc3ccc(N4CCN(C)CC4)cc3)c2c1	-17	10	.	54*	13	56*	49*	51*
CCN(CC(=O)Nc1c(F)cccc1F)C(=O)/C=C/c1ccc2ccccc2n1	-7	10	47*	64*	6	30*	66*	58*
Cc1ccc2nc(CSc3nc(C)ccc3C#N)[nH]c2c1	7	-4	2	-4	33	-2	.	.
CCOC(=O)c1c(NC(=O)C2CCCCC2)sc2c1CCN(C(C)C)C2	-2	0	1	2	.	16*	5	5
CCOC(=O)c1c(NC(=O)c2ccco2)sc2c1CCCCC2	-3	2	.	-1	-2	-1	.	.
COC(CNC(=O)c1cccnc1)OC	-3	3	0	0	1	0	.	.
O=c1nc2c(O)cccn2c2c1c(=O)[nH]c1ccccc12	-21	13	19	43*	3	23*	25*	26*
COC(=O)COc1cc(Cl)c(C=O)cc1OC	11	4	0	-1	1	0	.	.
COc1cc(C(=O)NC2CCN(C)CC2)ccc1Nc1ncc2c(n1)N(C1CCCCC1)CCC(=O)N2C	-17	3	-16	37*	.	24*	30*	28*
